Consider five molecules from ChEMBL document CHEMBL2311353, “Synthesis and antiproliferative activities of N-(naphthalen-2-yl)acetamide and N-(substituted phenyl)acetamide bearing quinolin-2(1H)-one and 3,4-dihydroquinolin-2(1H)-one derivatives” (Eur J Med Chem, 2013).

Experiment [1] has as its system MKN-45. The experiment in a line: Antiproliferative activity against human MKN45 cells after 72 hrs by MTT assay. The experiment is classed as functional, cell-based. The note with it: MKN-45, 72 h. In short, it runs like this: (§1)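 Log-phase cells were seeded, left overnight, then exposed to a range of compound concentrations for 72 h. MTT at 0.4 mg/mL in MEM was added for 2 h, and formazan was read at 570 nm. GI50 was taken from percent conversion relative to mock-treated controls.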

The test system of experiment [2] is A498. The experiment in a line: Antiproliferative activity against human A498 cells after 72 hrs by MTT assay. The class given is functional, cell-based. The note with it: A498, 72 h. The essentials: as §1
On the technique in general: Tetrazolium dyes change colour on reduction, which living cells bring about.

Experiment [3] can be described thus: Antiproliferative activity against human Hep3B cells after 72 hrs by MTT assay. The experiment is classed as functional, cell-based, Hep 3B2. The essentials:
as §1

Experiment [4] in a line: Antiproliferative activity against human NPC-TW01 cells after 72 hrs by MTT assay. The experiment is classed as functional, cell-based. The note with it: NPC-TW01, 72 h. The essentials:
as §1

Experiment [5] relates to NCI-H661. The experiment in a line: Antiproliferative activity against human NCI-H661 cells after 72 hrs by MTT assay. The class given is functional, cell-based. The note with it: NCI-H661, 72 h. The essentials:
as §1

SMILES strings stand for the structures.

`O=C(COc1ccc2c(c1)NC(=O)CC2)Nc1ccccc1`: the 50% inhibitory concentration (IC50) in experiment [1] was determined as 32.4 µM; in experiment [2], 12 µM; in experiment [3] it was 27.2 µM; in experiment [4], 16 µM; in experiment [5], 21.8 µM.

Take `O=C(COc1ccc2c(c1)NC(=O)CC2)Nc1ccc(F)cc1`: the IC50 in experiment [1] stood at 38.6 µM; in experiment [2] it was 11.3 µM; in experiment [3], 27 µM; in experiment [4], 15.8 µM; in experiment [5], 15.3 µM.

Consider `COc1ccc(NC(=O)COc2ccc3c(c2)NC(=O)CC3)cc1`, for which the concentration for half-maximal inhibition (IC50) stood at 36.3 µM in experiment [1]; 19.3 µM in experiment [2]; 31.1 µM in experiment [3]; 13.1 µM in experiment [4]; 16.4 µM in experiment [5].

Consider `O=C(COc1ccc2c(c1)NC(=O)CC2)Nc1ccc(-c2ccccc2)cc1`, for which the 50% inhibitory concentration (IC50) in experiment [1] was 32.4 µM; in experiment [2] it was 12 µM; in experiment [3], 8.1 µM; in experiment [4], 2.9 µM; in experiment [5] it was 15.4 µM.

In the case of `O=C(COc1ccc2c(c1)NC(=O)CC2)Nc1ccc2ccccc2c1`, the concentration for half-maximal inhibition (IC50) in experiment [1] was found to be 26.9 µM; in experiment [2] it was 8.6 µM; in experiment [3] it was 19.2 µM; in experiment [4] it was 8.9 µM; in experiment [5], 11.2 µM.

One may read the IC50 as the concentration needed to halve the response being measured. Lower therefore signals inhibition by little substance.
